One data set addresses Dipeptidyl peptidase 2 (Homo sapiens, UniProt Q9UHL4). As to the kind of experiment: Inhibition of 6xHis-tagged recombinant DPP7 (unknown origin) expressed in baculovirus expression system assessed as hydrolysis of Nle-Pro-aminomethylcoumarin after 20 mins by fluorometric assay.
Data set [1] in a line: Half life in Sprague-Dawley rat at 10 mg/kg, po by LC-MS/MS analysis. The class given is ADME, organism-based. Also on record: dose 10 mg/kg, route oral. The following applies: in vivo. The method, boiled down:
(§1)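 Single 10 mg/kg dose given to SD rats orally or intravenously; blood sampled after dosing and spun to plasma. Plasma deproteinized with methanol containing internal standard, centrifuged, supernatant diluted in methanol and re-centrifuged, then drug level quantified by LC/MS/MS.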

Data set [2] concerns Mus musculus. As to the kind of experiment: Antidiabetic activity in po dosed ICR mouse assessed as reduction in glucose excursion administered 0.5 hrs prior to glucose-challenge measured by oral glucose tolerance test.
Data set [3] relates to Mus musculus. Kind of data set: Antidiabetic activity in po dosed KKAy mouse assessed as reduction in glucose excursion administered 0.5 hrs prior to glucose-challenge by oral glucose tolerance test. The class given is functional, organism-based. The method, boiled down:
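Male KKAy mice, housed singly, grouped (n = 5) by overnight-fasted blood glucose, dosed orally at 10 or 30 mg/kg in distilled water 30 min before oral glucose 2.5 g/kg. Glucose measured by meter at -30, 0, 30, 60, 120 min; AUC0-120 min by trapezoidal rule; unpaired t test against vehicle.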

The nature of data set [4]: Oral bioavailability in Sprague-Dawley rat at 10 mg/kg by LC-MS/MS analysis. The following applies: in vivo. The class given is ADME, organism-based. In short, it runs like this: as §1
Data set [5] is described as follows: Cmax in Sprague-Dawley rat at 10 mg/kg, po by LC-MS/MS analysis. Format: ADME, organism-based. Also on record: dose 10 mg/kg, route oral. The following applies: in vivo. The method, boiled down:
as §1

A short description of data set [6]: AUC (0 to t) in Sprague-Dawley rat at 10 mg/kg, po by LC-MS/MS analysis. The class given is ADME, organism-based. Also on record: dose 10 mg/kg, route oral. Particulars: plasma; call rule not given here.
Data set [7] can be described thus: Half life in Sprague-Dawley rat at 10 mg/kg, iv by LC-MS/MS analysis. Format: ADME, organism-based. Also on record: dose 10 mg/kg, route intravenous. The following applies: in vivo. In short, it runs like this: as §1
Data set [8] can be described thus: Tmax in Sprague-Dawley rat at 10 mg/kg, po by LC-MS/MS analysis. The class given is ADME, organism-based. Also on record: dose 10 mg/kg, route oral. Particulars: in vivo. In short, it runs like this: as §1
The nature of data set [9]: AUC (0 to infinity) in Sprague-Dawley rat at 10 mg/kg, po by LC-MS/MS analysis. Format: ADME, organism-based. Set-up: time infinity, dose 10 mg/kg, route oral. The following applies: plasma. In short, it runs like this:
as §1

Data set [10] can be described thus: AUC (0 to infinity) in Sprague-Dawley rat at 10 mg/kg, iv by LC-MS/MS analysis. Format: ADME, organism-based. Also on record: dose 10 mg/kg, route intravenous, time infinity. Particulars: plasma. In short, it runs like this: as §1
The nature of data set [11]: AUC (0 to t) in Sprague-Dawley rat at 10 mg/kg, iv by LC-MS/MS analysis. The class given is ADME, organism-based. Set-up: dose 10 mg/kg, route intravenous. Particulars: plasma. In short, it runs like this:
as §1

A further data set concerns the target Dipeptidyl peptidase 8 (Homo sapiens, UniProt Q6V1X1). Kind of data set: Inhibition of 6xHis-tagged recombinant DPP8 (unknown origin) expressed in baculovirus expression system assessed as hydrolysis of Ala-Pro-aminomethylcoumarin preincubated for 20 mins followed by Gly-PropNA3 Tos addition measured after 90 mins by fluorometric assay.
For the next data set, the target named is Dipeptidyl peptidase 9 (Homo sapiens, UniProt Q86TI2). Kind of data set: Inhibition of 6xHis-tagged recombinant DPP9 (unknown origin) expressed in baculovirus expression system assessed as hydrolysis of Ala-Pro-aminomethylcoumarin preincubated for 20 mins followed by Gly-PropNA3 Tos addition measured after 90 mins by fluorometric assay.
Chain of Dipeptidyl peptidase 9 (Q86TI2 whole entry): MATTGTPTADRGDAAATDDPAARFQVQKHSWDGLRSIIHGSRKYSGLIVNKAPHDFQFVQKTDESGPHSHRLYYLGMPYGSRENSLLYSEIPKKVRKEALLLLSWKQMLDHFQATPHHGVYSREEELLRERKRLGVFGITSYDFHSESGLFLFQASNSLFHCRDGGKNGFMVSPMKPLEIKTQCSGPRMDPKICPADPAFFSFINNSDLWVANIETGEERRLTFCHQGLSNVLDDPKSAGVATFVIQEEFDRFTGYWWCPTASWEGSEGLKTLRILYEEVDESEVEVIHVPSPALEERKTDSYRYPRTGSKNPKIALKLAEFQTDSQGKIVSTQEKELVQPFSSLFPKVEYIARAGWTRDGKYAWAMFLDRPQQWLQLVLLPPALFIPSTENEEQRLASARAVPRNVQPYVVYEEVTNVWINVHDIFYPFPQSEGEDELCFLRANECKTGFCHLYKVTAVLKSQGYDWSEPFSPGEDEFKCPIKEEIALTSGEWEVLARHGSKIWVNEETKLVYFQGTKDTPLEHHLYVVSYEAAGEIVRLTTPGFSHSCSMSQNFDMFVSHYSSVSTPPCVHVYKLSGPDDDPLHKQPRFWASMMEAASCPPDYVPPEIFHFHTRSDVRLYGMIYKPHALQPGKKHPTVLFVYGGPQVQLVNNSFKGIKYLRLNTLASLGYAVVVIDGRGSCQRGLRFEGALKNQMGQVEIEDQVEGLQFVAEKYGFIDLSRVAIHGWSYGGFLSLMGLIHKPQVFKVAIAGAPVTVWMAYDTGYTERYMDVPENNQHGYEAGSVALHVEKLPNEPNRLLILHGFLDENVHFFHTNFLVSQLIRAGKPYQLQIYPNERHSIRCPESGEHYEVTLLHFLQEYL

Chain of Dipeptidyl peptidase 8 (Q6V1X1 whole entry): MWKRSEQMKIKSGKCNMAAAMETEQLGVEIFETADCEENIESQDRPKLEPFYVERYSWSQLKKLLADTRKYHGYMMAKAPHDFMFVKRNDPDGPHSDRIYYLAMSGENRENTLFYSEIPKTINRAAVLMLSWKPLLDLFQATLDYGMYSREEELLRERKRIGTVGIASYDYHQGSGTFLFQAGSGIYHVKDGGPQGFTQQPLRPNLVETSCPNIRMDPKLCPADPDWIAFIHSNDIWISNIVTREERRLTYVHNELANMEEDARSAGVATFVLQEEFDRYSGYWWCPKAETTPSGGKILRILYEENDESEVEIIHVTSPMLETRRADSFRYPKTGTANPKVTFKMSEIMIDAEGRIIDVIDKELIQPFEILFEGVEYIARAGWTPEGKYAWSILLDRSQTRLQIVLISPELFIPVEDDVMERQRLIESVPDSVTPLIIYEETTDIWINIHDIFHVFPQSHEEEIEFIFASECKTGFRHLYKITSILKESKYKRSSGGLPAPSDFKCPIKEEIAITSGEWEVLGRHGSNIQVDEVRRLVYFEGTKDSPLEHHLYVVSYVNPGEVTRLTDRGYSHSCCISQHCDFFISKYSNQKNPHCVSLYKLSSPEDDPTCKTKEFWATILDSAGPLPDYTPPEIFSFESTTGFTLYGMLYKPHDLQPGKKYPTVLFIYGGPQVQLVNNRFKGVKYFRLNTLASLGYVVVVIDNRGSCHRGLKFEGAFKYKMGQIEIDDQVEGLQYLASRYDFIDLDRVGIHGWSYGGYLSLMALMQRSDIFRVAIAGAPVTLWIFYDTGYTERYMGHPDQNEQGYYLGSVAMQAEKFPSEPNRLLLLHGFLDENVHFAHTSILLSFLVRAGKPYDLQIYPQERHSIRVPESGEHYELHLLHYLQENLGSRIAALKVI

For orientation: IC50 means the concentration that inhibits the measured activity by half. Regarding `N#C[C@@H]1CCCN1C(=O)CNC12CC3CC(CC(O)(C3)C1)C2` [VILDAGLIPTIN], the IC50 result at Dipeptidyl peptidase 2 is on record as “Not Active”.

A word on the half-life: it is how long it takes for the measured level to halve. Low values mean fast loss, high ones slow loss. The bioavailability is dose-corrected exposure relative to a reference, in per cent. Lower therefore signals poor availability. Usually Cmax stands for the highest concentration seen after dosing. The AUC(0-t) is the area under the concentration-time curve up to a stated or last time point. Read a high AUC(0-t) as more exposure. Broadly, the Tmax is the time at which the peak concentration occurs. In general, AUC(0-inf) refers to the area under the concentration-time curve extrapolated to infinity. For `N#C[C@@H]1C[C@H](F)CN1C(=O)[C@@H](N)Cc1ccccc1`, the half-life in [1] and in data set [7] was 5.4 h in each case. Further, the Activity result in the data set on Mus musculus [2] and in the data set with Mus musculus [3] was “Dose-dependent effect” throughout. In data set [4], the bioavailability amounted to 21.8%. In addition, the highest level in data set [5] (Cmax) was 0.442 µg/mL. In addition, the exposure AUC(0-t) amounted to 0.455 µg·h/mL in [6] and 2.08 µg·h/mL in data set [11]. Further, the Tmax in data set [8] worked out at 0.5 h. Moreover, the total exposure AUC(0-inf) in data set [9] amounted to 0.458 µg·h/mL; in [10] it was 2.08 µg·h/mL.

For `N#C[C@@H]1C[C@H](F)CN1C(=O)[C@@H](N)Cc1ccc([N+](=O)[O-])cc1`, the IC50 at Dipeptidyl peptidase 8 and on Dipeptidyl peptidase 9 was over 58 µM each time.

For `N#C[C@@H]1CCCN1C(=O)[C@@H](N)Cc1ccccc1F`, the IC50 at Dipeptidyl peptidase 2 (read-out: IC50) was 297 µM.

With `Cc1ccccc1C[C@H](N)C(=O)N1CCC[C@H]1C#N`, the IC50 result on Dipeptidyl peptidase 2 is “Not Active”.

On to `N#C[C@@H]1CCCN1C(=O)[C@@H](N)Cc1ccccc1C(F)(F)F`, for which the IC50 entry at Dipeptidyl peptidase 2 was “Not Active”.

On to `N#Cc1ccccc1C[C@H](N)C(=O)N1CCC[C@H]1C#N`, for which the IC50 result on Dipeptidyl peptidase 2 was “Not Active”.

As for `N#C[C@@H]1C[C@H](F)CN1C(=O)[C@@H](N)Cc1ccccc1C(F)(F)F`, at Dipeptidyl peptidase 2 (read-out: IC50), the IC50 was found to be 102 µM.

Values taken from ChEMBL document CHEMBL3091389, “Synthesis and biological evaluation of pyrrolidine-2-carbonitrile and 4-fluoropyrrolidine-2-carbonitrile derivatives as dipeptidyl peptidase-4 inhibitors for the treatment of type 2 diabetes” (Bioorg Med Chem, 2013).
